Laboratory results taken from ChEMBL document CHEMBL1926667, “The synthesis of 2-nitroaryl-1,2,3,4-tetrahydroisoquinolines, nitro-substituted 5,6-dihydrobenzimidazo[2,1-a]isoquinoline N-oxides and related heterocycles as potential bioreducible substrates for the enzymes NAD(P)H: quinone oxidoreductase 1 and E. coli nitroreductase” (Bioorg Med Chem Lett, 2011).

Experiments:
Escherichia coli [1] = test: Activation of Escherichia coli nitroreductase assessed as decrease in NADH concentration at 100 uM relative to CB-1954
In short: (§1)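 Human NQO1 or E. coli NR reduction followed by the fall in NADH concentration over time; specific activity is the rate of reduction per enzyme at 37 °C. Relative values are the specific activity compared with CB-1954.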

Escherichia coli [2] = test: Activation of Escherichia coli nitroreductase assessed as specific activity per mg of protein at 100 uM by measuring decrease in NADH concentration; in short: as §1
[3] = target: NAD(P)H dehydrogenase [quinone] 1 (Homo sapiens) (UniProt P15559); test: Activation of human NQO1 assessed as decrease in substrate concentration at 100 uM by HPLC analysis relative to CB-1954
Sequence of NAD(P)H dehydrogenase [quinone] 1 (Homo sapiens) (P15559 whole entry): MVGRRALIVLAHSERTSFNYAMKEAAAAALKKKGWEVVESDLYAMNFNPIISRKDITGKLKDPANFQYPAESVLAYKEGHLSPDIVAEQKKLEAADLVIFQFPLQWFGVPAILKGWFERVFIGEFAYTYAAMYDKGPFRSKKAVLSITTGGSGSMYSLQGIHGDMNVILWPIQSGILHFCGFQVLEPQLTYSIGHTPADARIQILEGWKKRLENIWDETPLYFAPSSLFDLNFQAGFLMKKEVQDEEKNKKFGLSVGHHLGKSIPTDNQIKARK
In short: (§2)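 Reduction by human NQO1 or E. coli NR followed by the disappearance of substrate over time; specific activity is the rate of substrate reduction at 37 °C. Relative activity is the specific activity compared with CB-1954.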

[4] = target: NAD(P)H dehydrogenase [quinone] 1 (Homo sapiens) (UniProt P15559); test: Activation of human NQO1 assessed as specific activity per mg of protein at 100 uM by measuring decrease in substrate concentration by HPLC analysis; in short: as §2
[5] = Solubility of the compound in 10 mM phosphate buffer with 10% DMSO at pH 7; assay type: physicochemical
Escherichia coli [6] = test: Activation of Escherichia coli nitroreductase assessed as decrease in substrate concentration at 100 uM by HPLC analysis relative to CB-1954; in short: as §2
Escherichia coli [7] = test: Activation of Escherichia coli nitroreductase assessed as specific activity per mg of protein at 100 uM by measuring decrease in substrate concentration by HPLC analysis; in short: as §2
Escherichia coli [8] = test: Activation of Escherichia coli nitroreductase assessed as specific activity per mg of protein at 50 uM by measuring decrease in substrate concentration by HPLC analysis relative to CB-1954
In short: (§3)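 Used for poorly soluble substrates: 50 µM compound in buffer (10 mM phosphate, pH 7) with 10% DMSO, incubated with human NQO1 or E. coli NR at 37 °C. Substrate disappearance was monitored over time. Rates assume a 50 µM starting concentration and no DMSO effect on the enzyme. Relative activity is compared with CB-1954.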

Escherichia coli [9] = test: Activation of Escherichia coli nitroreductase assessed as specific activity per mg of protein at 50 uM by measuring decrease in substrate concentration by HPLC analysis; in short: as §3
[10] = target: NAD(P)H dehydrogenase [quinone] 1 (Homo sapiens) (UniProt P15559); test: Activation of human NQO1 assessed as specific activity per mg of protein at 50 uM by measuring decrease in substrate concentration by HPLC analysis; in short: as §3
[11] = Solubility of the compound at 100 uM in sodium phosphate buffer with 10% DMSO and 500 uM NADH at pH 7; assay type: physicochemical; conditions: pH 7, 100 µM
[12] = target: NAD(P)H dehydrogenase [quinone] 1 (Homo sapiens) (UniProt P15559); test: Activation of human NQO1 assessed as specific activity per mg of protein at 50 uM by measuring decrease in substrate concentration by HPLC analysis relative to CB-1954; in short: as §3

| SMILES | fold change (FC) [3] | Activity [4] | fold change (FC) (Escherichia coli [6]) | Activity (Escherichia coli [7]) | other results |
| --- | --- | --- | --- | --- | --- |
| NC(=O)c1cc([N+](=O)[O-])cc([N+](=O)[O-])c1N1CCc2ccccc2C1 | 8.6 | 0.053 µmol/min | – | – | fold change (FC) (Escherichia coli [1]): 1.5; Activity (Escherichia coli [2]): 2.82 µmol/min |
| O=[N+]([O-])c1cc([N+](=O)[O-])c(N2CCc3c(cccc3[N+](=O)[O-])C2)c(C(F)(F)F)c1 | – | – | – | – | solubility [5]: Insoluble |
| O=[N+]([O-])c1cnc2c(c1)[n+]([O-])c1n2CCc2ccccc2-1 | 27.4 | 0.17 µmol/min | 29 | 54 µmol/min | – |
| O=C(O)c1cc([N+](=O)[O-])c(N2CCc3ccccc3C2)c([N+](=O)[O-])c1 | < 0.16 | < 0.001 µmol/min | 0.01 | 0.02 µmol/min | – |
| NC(=O)c1cc(N2CC2)c([N+](=O)[O-])cc1[N+](=O)[O-] | – | – | – | 1.86 µmol/min | Activity (10'-3umol/min) [4]: 6.2 |
| O=[N+]([O-])c1cc([N+](=O)[O-])c(N2CCc3ccccc3C2)c(C(F)(F)F)c1 | 17.7 | 0.11 µmol/min | 22.3 | 41.5 µmol/min | – |
| NC(=O)c1cc([N+](=O)[O-])c(N2CCc3ccccc3C2)c([N+](=O)[O-])c1 | < 0.16 | < 0.001 µmol/min | < 0.001 | < 0.001 µmol/min | – |
| O=[N+]([O-])c1ccc2c(c1)[n+]([O-])c1n2CCc2ccccc2-1 | 2.6 | 0.016 µmol/min | 0.3 | 0.5 µmol/min | – |
| NC(=O)c1cc(N2CCc3ccccc3C2)c([N+](=O)[O-])cc1[N+](=O)[O-] | 6.8 | 0.042 µmol/min | 2.4 | 4.4 µmol/min | – |
| O=[N+]([O-])c1ccc2c(c1)[n+]([O-])c1n2CCc2c-1cccc2[N+](=O)[O-] | < 0.16 | < 0.001 µmol/min | – | – | fold change (FC) (Escherichia coli [1]): 0.8; Activity (Escherichia coli [2]): 1.51 µmol/min |
| NC(=O)c1cc2c(cc1[N+](=O)[O-])[n+]([O-])c1n2CCc2c-1cccc2[N+](=O)[O-] | < 0.16 | < 0.001 µmol/min | < 0.001 | < 0.001 µmol/min | – |
| O=[N+]([O-])c1ccc2c(c1)-c1n(c3ccc([N+](=O)[O-])cc3[n+]1[O-])CC2 | < 0.16 | < 0.001 µmol/min | – | – | fold change (FC) (Escherichia coli [1]): 0.6; Activity (Escherichia coli [2]): 1.3 µmol/min |
| O=[N+]([O-])c1cnc(N2CCc3ccccc3C2)c([N+](=O)[O-])c1 | 2.1 | 0.013 µmol/min | 0.8 | 1.49 µmol/min | – |
| O=[N+]([O-])c1cc(C(F)(F)F)c2c(c1)[n+]([O-])c1n2CCc2c-1cccc2[N+](=O)[O-] | < 0.16 | < 0.001 µmol/min | < 0.001 | < 0.001 µmol/min | – |
| O=[N+]([O-])c1ccc2c(c1)CN(c1c([N+](=O)[O-])cc([N+](=O)[O-])cc1C(F)(F)F)CC2 | – | – | – | – | fold change (FC) (Escherichia coli [8]): 1.3; Activity (Escherichia coli [9]): 2.39 µmol/min; Activity [10]: 0.076 µmol/min; solubility [11]: Insoluble; fold change (FC) [12]: 12.3 |
| O=[N+]([O-])c1ccc(N2CCc3ccccc3C2)c([N+](=O)[O-])c1 | < 0.16 | < 0.001 µmol/min | 0.2 | 0.44 µmol/min | – |
| NC(=O)c1cc2c(cc1[N+](=O)[O-])[n+]([O-])c1n2CCc2ccccc2-1 | < 0.16 | < 0.001 µmol/min | < 0.001 | < 0.001 µmol/min | – |
| NC(=O)c1cc([N+](=O)[O-])cc2c1n1c([n+]2[O-])-c2ccccc2CC1 | < 0.16 | < 0.001 µmol/min | – | – | fold change (FC) (Escherichia coli [1]): 0.9; Activity (Escherichia coli [2]): 1.62 µmol/min |
| O=C(O)c1cc([N+](=O)[O-])cc([N+](=O)[O-])c1N1CCc2ccccc2C1 | 1.8 | 0.011 µmol/min | 2.3 | 4.22 µmol/min | – |
